Among the data in the array DNA melting data of Ke et al. (doi:10.1101/2024.01.08.574731) are folding enthalpy and Tm values, retold here.

Series [1] can be described thus: folding enthalpy; higher = less favourable; fluorescence melt of hairpins on a sequencing array, two-state fit. Conditions: sodium 0.088 M. The essentials:
(§1)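 Bootstrapped two-state fits yielded melting temperature and folding enthalpy for library hairpins. Cy3 fluorescence, with annealed Cy3 and quencher oligos, was imaged on a sequenced MiSeq flow cell in 50 mM Na-HEPES pH 8.0, 25 mM NaCl in 2.5 °C steps up to 60 °C, and normalised to pre-quench Cy3 and to control constructs. Four replicates were combined by inverse variance, and fitted temperatures were raised by 9.35 °C to match UV melts.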

A short description of series [2]: melting temperature; fluorescence melt of hairpins on a sequencing array, two-state fit, raised by 9.35 °C to match UV melts. The note with it: sodium 0.088 M. In outline:
as §1

As for CGGCAGCGGAAACGCCCG (((..(((....)))))), the folding enthalpy in series [1] was -21.7 kcal/mol. Further, in series [2], the Tm was 47 °C.

Take GCTGAGCGAAAGCTGGGC ((..(((....)))..)): in series [1], the folding enthalpy is -19.8 kcal/mol. Besides, the Tm in series [2] worked out at 50.3 °C.

Turning to GATCGTGCATACGATC ((((((....)))))), the folding enthalpy in series [1] was -37.7 kcal/mol. Also, the Tm in series [2] stood at 60.5 °C.

With GCGAGCGGAAACGTTCGC ((((.((....)).)))), the folding enthalpy in series [1] was -41.2 kcal/mol. Moreover, in series [2], the Tm amounted to 63.4 °C.

Turning to GCGCACGGAAACGCGCGC ((((.((....)).)))), the folding enthalpy in series [1] is -40.6 kcal/mol. Further, the Tm in series [2] was 69 °C.

As for GCACTCCGAAAGGACTGC (((.(((....))).))), the folding enthalpy in series [1] was -18.5 kcal/mol. Further, the Tm in series [2] came to 40.4 °C.

With GCGTCTAGACGC ((((....)))), in series [1], the folding enthalpy was -31 kcal/mol. In series [2], the Tm was 58.6 °C.

For GTTGTGGGAAACCATGAC ((..(((....)))..)), the folding enthalpy in series [1] was -30.4 kcal/mol. Also, the Tm in series [2] amounted to 34.7 °C.

Regarding GGCAGGGGAAACTCTGCC (((((.(....).))))), the folding enthalpy in series [1] is -48.5 kcal/mol. For the same sequence, the Tm in series [2] was found to be 57 °C.

For GTTGTCGAAAGACACAAC ((((((....)))..))), the folding enthalpy in series [1] is -11 kcal/mol. The Tm in series [2] stood at 32.6 °C.

GCCCCTGGAAACGGGGGC (((((.(....).))))): the folding enthalpy in series [1] is -33.7 kcal/mol. The Tm in series [2] is 66.6 °C.

Regarding GACCGCGGAAACGCAGTC (((.(((....))).))), the folding enthalpy in series [1] was -24.6 kcal/mol. Further, the Tm in series [2] is 48.9 °C.

For the sequence GAAATTGCGAAAGCATTC (((..(((....)))))), the folding enthalpy in series [1] is -6.33 kcal/mol. In addition, the Tm in series [2] turned out to be 23.4 °C.

For the sequence GCACTCGAAAGAGGTTGC ((((((....)))..))), the folding enthalpy in series [1] was -18.6 kcal/mol. Also, the Tm in series [2] was 37.6 °C.

With GAGGTAGGAAACTGCTTC ((.(.((....)).).)), the folding enthalpy in series [1] is -15.6 kcal/mol. Moreover, in series [2], the Tm worked out at 26.7 °C.

As for GCAGTGCGAAAGCAAGGC ((..(((....)))..)), the folding enthalpy in series [1] was -16.1 kcal/mol. In addition, the Tm in series [2] is 56.7 °C.

In the case of GTGAATCCGAAAGGACAC (((..(((....)))))), the folding enthalpy in series [1] is -20.1 kcal/mol. Further, the Tm in series [2] was 32.8 °C.

On to GTCTAGCGAAAGCTGGAC (((.(((....))).))), for which the folding enthalpy in series [1] was -33.7 kcal/mol. Besides, the Tm in series [2] was 61.6 °C.

Turning to GGTTTGTCGAAAGACACC (((..(((....)))))), the folding enthalpy in series [1] was -10.9 kcal/mol. In addition, in series [2], the Tm was found to be 31.2 °C.

As to GTCATCGAAAGATGGAC ((((((....))).))), in series [1], the folding enthalpy was -17.6 kcal/mol. Also, in series [2], the Tm turned out to be 43.9 °C.

For the sequence GCCTCGCCGAAAGGCGGC (((..(((....)))))), the folding enthalpy in series [1] is -5.04 kcal/mol. In addition, the Tm in series [2] was found to be 55.4 °C.

Consider TGTCGGAAACGACA (((((....))))), for which, in series [1], the folding enthalpy is -16.3 kcal/mol. Further, the Tm in series [2] worked out at 60 °C.

For GCATCCCGAAAGGGTGC (((.(((....)))))), in series [1], the folding enthalpy was -15.5 kcal/mol. In addition, the Tm in series [2] stood at 61.5 °C.

Turning to GCCAAACGAAAGTTAGGC (((.(((....))).))), the folding enthalpy in series [1] was -29.5 kcal/mol. For the same sequence, the Tm in series [2] amounted to 54.9 °C.

As for GGGTGCGAAAGCATCCCC ((((((....)))..))), the folding enthalpy in series [1] was -13.4 kcal/mol. The Tm in series [2] stood at 64.3 °C.

On to GTCTCTCCGAAAGGAGAC (((..(((....)))))), for which, in series [1], the folding enthalpy was -9.6 kcal/mol. Besides, in series [2], the Tm came to 35.8 °C.

For GCAACGCGAAAGCTCTGC (((..((....))..))), in series [1], the folding enthalpy was -9.33 kcal/mol. For the same sequence, the Tm in series [2] worked out at 34.6 °C.

As to GATCGAAGGATCGATC ((((((....)))))), the folding enthalpy in series [1] is -22.9 kcal/mol. In addition, the Tm in series [2] was 51.4 °C.

For the sequence GTATTCTCGAAAGAGTAC (((..(((....)))))), in series [1], the folding enthalpy is -7.69 kcal/mol. For the same sequence, the Tm in series [2] amounted to 22.9 °C.

GTACCCGAAAGGGTGTAC ((((((....)))..))): in series [1], the folding enthalpy was -10.1 kcal/mol. Further, in series [2], the Tm turned out to be 40.3 °C.

Turning to GAGCCGCGAAAGCGTCTC (((.(((....))).))), in series [1], the folding enthalpy was -22.4 kcal/mol. Moreover, in series [2], the Tm was 54.3 °C.

Consider CGCTCCGGAAACGGGCG (((.(((....)))))), for which the folding enthalpy in series [1] is -32.5 kcal/mol. Moreover, the Tm in series [2] was 54.1 °C.

Take GTATGACGAAAGTCTAC (((.(((....)))))): the folding enthalpy in series [1] is -16.9 kcal/mol. For the same sequence, in series [2], the Tm is 39 °C.

In the case of CGACCACGGAAACGTTCG (((..(((....)))))), in series [1], the folding enthalpy is -12.3 kcal/mol. In addition, the Tm in series [2] stood at 30.5 °C.

In the case of GGCATGGGAAACTATGCC (((((.(....).))))), in series [1], the folding enthalpy was -38.9 kcal/mol. Further, the Tm in series [2] stood at 53.6 °C.

For the sequence GCAGAGGGAAACCTTTGC (((.(((....))).))), the folding enthalpy in series [1] is -32.9 kcal/mol. Besides, the Tm in series [2] came to 45.2 °C.

Regarding GACGCACGAAAGTGGGTC (((.(((....))).))), in series [1], the folding enthalpy was -35.3 kcal/mol. Further, the Tm in series [2] came out at 63.9 °C.

Turning to GAAGATGCGAAAGCATTC (((..(((....)))))), the folding enthalpy in series [1] is -10.7 kcal/mol. Moreover, in series [2], the Tm was found to be 29.9 °C.

Turning to GCAGGCGAAAGCCGGTGC ((((((....)))..))), the folding enthalpy in series [1] was -14.5 kcal/mol. Moreover, the Tm in series [2] turned out to be 53.8 °C.

As to GCGGCAAACCGC ((((....)))), the folding enthalpy in series [1] was -27.8 kcal/mol. Also, in series [2], the Tm amounted to 55.8 °C.

Turning to GCTTAGCGAAAGCACAGC (((..((....))..))), the folding enthalpy in series [1] is -15.8 kcal/mol. Besides, the Tm in series [2] amounted to 38.6 °C.

Take GTATGGCGAAAGCCTTAC (((.(((....))).))): the folding enthalpy in series [1] is -22.8 kcal/mol. In series [2], the Tm is 48.2 °C.

In the case of GAACCGAAAGGTTC (((((....))))), the folding enthalpy in series [1] was -25.6 kcal/mol. In addition, the Tm in series [2] was 67.7 °C.

In the case of GCCAAGCGAAAGCGTCGC ((.(.((....)).).)), the folding enthalpy in series [1] was -12.9 kcal/mol. Further, in series [2], the Tm is 45.5 °C.

Take GTCGGAGGAAACTCCGGC (.(((((....))))).): the folding enthalpy in series [1] was -30.5 kcal/mol. Besides, the Tm in series [2] came out at 58.5 °C.

Take GCACCCGGAAACAGGTGC (((((.(....).))))): in series [1], the folding enthalpy was -34.6 kcal/mol. For the same sequence, the Tm in series [2] came out at 52.4 °C.

Consider GCATGCGGAAACGTGTGC (((..((....))..))), for which the folding enthalpy in series [1] is -37.8 kcal/mol. Further, the Tm in series [2] turned out to be 50.4 °C.

As to GTGGAAGGAAACTTCCAC (((((((....))))))), the folding enthalpy in series [1] is -42.7 kcal/mol. Moreover, in series [2], the Tm amounted to 62 °C.

Turning to GTATGACGAAAGTCTTAC (((.(((....))).))), the folding enthalpy in series [1] is -24.7 kcal/mol. Further, the Tm in series [2] worked out at 47.2 °C.

Take GTGATTGGAAACAATTAC ((.((((....)))).)): the folding enthalpy in series [1] was -32.3 kcal/mol. Moreover, the Tm in series [2] came out at 37.5 °C.

Regarding GCGGGTGCGAAAGCACGC (((..(((....)))))), in series [1], the folding enthalpy is -10.3 kcal/mol. Besides, the Tm in series [2] stood at 55.7 °C.

Regarding GATACACCGAAAGGTATC (((..(((....)))))), the folding enthalpy in series [1] was -13.2 kcal/mol. The Tm in series [2] amounted to 30.3 °C.

Regarding GACGACGGAAACGCCGTC ((((.((....)).)))), the folding enthalpy in series [1] is -31.4 kcal/mol. Also, the Tm in series [2] was determined as 56.4 °C.

In the case of GATCCCGTTGGGGATC ((((((....)))))), the folding enthalpy in series [1] is -42.4 kcal/mol. In addition, the Tm in series [2] stood at 64.7 °C.

As for GATCTAATCTTAGATC ((((((....)))))), the folding enthalpy in series [1] was -35.3 kcal/mol. In addition, the Tm in series [2] came out at 43.6 °C.
